In brackets after ≈: the same amount, converted by molar mass.
What was measured:
[1] = Retardation factor of the compound using CHCl3-MeOH at ratio of 1:1 as solvent system by thin layer chromatography; type: physicochemical
[2] = Retardation factor of the compound using CHCl3-MeOH at ratio of 3:1 as solvent system by thin layer chromatography; type: physicochemical
[3] = Retardation factor of the compound using CHCl3-MeOH at ratio of 6:1 as solvent system by thin layer chromatography; type: physicochemical
CCRF-CEM = assay: Growth inhibition of human CCRF-CEM cells; type: functional; conditions: read-out: ID50 (the source's name)
Method in brief: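 Human lymphoblastic leukaemia CCRF-CEM cells were grown in culture with the compound, and the concentration giving 50% growth inhibition (ID50) was reported in µg/mL.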

[4] = Retardation factor of the compound using C6H6-MeOH-AcOH at ratio of 45:30:1 as solvent system by thin layer chromatography; type: physicochemical
[5] = Retardation factor of the compound using C6H6-MeOH-AcOH at ratio of 9:6:1 as solvent system by thin layer chromatography; type: physicochemical
[6] = Retardation factor of the compound using C6H6-MeOH-AcOH at ratio of 9:3:1 as solvent system by thin layer chromatography; type: physicochemical
L1210 [7] = assay: Antitumor activity against mouse L1210 cells xenografted in mouse assessed as increase in median host lifespan at 160 mg/kg, ip administered q3d on days 1, 4 and 7; type: functional; conditions: route intraperitoneal
Method in brief: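 Mice implanted ip with 10^5 L1210 leukemia cells. Drug was dissolved in 0.005 M sodium phosphate buffer, pH 7.4, freshly prepared before use, and injected ip on days 1, 4 and 7 after implantation. The dose range tested was 20–160 mg/kg. Five mice per group, 15 controls. Read-out is the percent increase in median life span versus untreated mice.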

Mus musculus = assay: Toxicity in mouse xenografted with mouse L1210 cells assessed as body weight loss at 80 to 160 mg/kg, ip administered q3d on days 1,4 and 7; type: organism-based; parameters: dose 80-160 mg/kg, route intraperitoneal; conditions: in vivo
Method in brief: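 Mice were implanted ip with 10^5 L1210 cells and dosed ip on days 1, 4 and 7 after implantation. Soluble compounds were dissolved in freshly prepared 0.005 M sodium phosphate, pH 7.4; an insoluble one was suspended in 10% Tween 80. Groups had five mice, with 15 untreated controls, and body weight loss was scored as toxicity.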

L1210 [8] = assay: Anticancer activity against mouse L1210 cells xenografted in mouse assessed as increase in median host survival at 120 mg/kg, ip administered q3d on days 1, 4, 7; type: functional; conditions: route intraperitoneal
L1210 [9] = assay: Antitumor activity against mouse L1210 cells xenografted in mouse assessed as increase in median host lifespan at 15 mg/kg, ip administered q3d on days 1, 4 and 7; type: functional; conditions: route intraperitoneal
Method in brief: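 L1210 murine leukemia, 10^5 cells implanted ip; drug given ip on days 1, 4 and 7 after implantation, as disodium salt in aqueous solution. Five mice per treated group, 15 untreated controls. Read-out is the percent increase in median survival time over untreated mice.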

In the case of `CCOC(=O)CC[C@H](NC(=O)c1ccc(N(C)Cc2cnc3nc(N)nc(N)c3n2)cc1)C(=O)N[C@@H](CCC(=O)OCC)C(=O)OCC`, the Rf [1] is reported as 0.79, the Rf [2] is reported as 0.73 and the Rf [3] is reported as 0.4. For the same molecule, the IC50 (CCRF-CEM) was 0.85 µg/mL (≈ 1.27 µM).

`CCOC(=O)CC[C@H](NC(=O)[C@H](CCC(=O)O)NC(=O)c1ccc(N(C)Cc2cnc3nc(N)nc(N)c3n2)cc1)C(=O)OCC` showed a Rf [4] of 0.58, a Rf [5] of 0.46 and a Rf [6] of 0.31. The Rf [1] was 0.28, the Rf [2] was 0.1 and the Rf [3] was 0.04. The Activity (L1210 [7]) was 10%, the Activity (Mus musculus) was “Toxic” and the IC50 (CCRF-CEM) was greater than 10 µg/mL.

In the case of `CCOC(=O)CC[C@H](NC(=O)CC[C@H](NC(=O)c1ccc(N(C)Cc2cnc3nc(N)nc(N)c3n2)cc1)C(=O)O)C(=O)OCC` [listing 1 of 2 here], the survival at 120 mg/kg (L1210 [8]) is reported as 77%.

In the case of `CCOC(=O)CC[C@H](NC(=O)CC[C@H](NC(=O)c1ccc(N(C)Cc2cnc3nc(N)nc(N)c3n2)cc1)C(=O)O)C(=O)OCC` [listing 2 of 2 here], the Rf [4] is reported as 0.44, the Rf [5] is reported as 0.35 and the Rf [6] is reported as 0.2. The Rf [1] was 0.23, the Rf [2] was 0.02 and the Rf [3] was 0.01. For the same molecule, the Activity (L1210 [7]) was 40%, the Activity (Mus musculus) was “Toxic” and the IC50 (CCRF-CEM) was 0.88 µg/mL (≈ 1.38 µM).

In the case of `CCOC(=O)CC[C@H](NC(=O)CC[C@H](NC(=O)c1ccc(N(C)Cc2cnc3nc(N)nc(N)c3n2)cc1)C(=O)OCC)C(=O)OCC`, the Rf [1] is reported as 0.79, the Rf [2] is reported as 0.76 and the Rf [3] is reported as 0.44. For the same molecule, the IC50 (CCRF-CEM) was 1.8 µg/mL (≈ 2.7 µM).

With `CN(Cc1cnc2nc(N)nc(N)c2n1)c1ccc(C(=O)N[C@@H](CCC(=O)[O-])C(=O)[O-])cc1.[Na+].[Na+]` [METHOTREXATE SODIUM] the Activity (L1210 [9]) was 60%.

`CCOC(=O)CC[C@H](NC(=O)CC[C@@H](NC(=O)c1ccc(N(C)Cc2cnc3nc(N)nc(N)c3n2)cc1)C(=O)N[C@@H](CCC(=O)OCC)C(=O)OCC)C(=O)OCC` gave a Rf [1] of 0.82, a Rf [2] of 0.77 and a Rf [3] of 0.43. The IC50 (CCRF-CEM) was 9 µg/mL (≈ 10.9 µM).

`CCOC(=O)CC[C@H](NC(=O)CC[C@H](NC(=O)c1ccc(N(C)Cc2cnc3nc(N)nc(N)c3n2)cc1)C(=O)N[C@@H](CCC(=O)OCC)C(=O)OCC)C(=O)OCC` showed a Rf [1] of 0.82, a Rf [2] of 0.78 and a Rf [3] of 0.46. The IC50 (CCRF-CEM) was 3.8 µg/mL (≈ 4.61 µM).

Work on `CCOC(=O)CCC(NC(=O)CCC(NC(=O)c1ccc(N(C)Cc2cnc3nc(N)nc(N)c3n2)cc1)C(=O)NC(CCC(=O)OCC)C(=O)OCC)C(=O)OCC` (mixture of isomers) yielded a Rf [4] of 0.82, a Rf [5] of 0.68 and a Rf [6] of 0.47. The Rf [1] was 0.82, the Rf [2] was 0.77 and the Rf [3] was 0.4.

In the case of `CN(Cc1cnc2nc(N)nc(N)c2n1)c1ccc(C(=O)N[C@@H](CCC(=O)O)C(=O)O)cc1` [METHOTREXATE], the IC50 (CCRF-CEM) is reported as 0.003 µg/mL (≈ 0.0066 µM).
